Reference: ChEMBL document CHEMBL5316351, “Development of a Covalent Inhibitor of c-Jun N-Terminal Protein Kinase (JNK) 2/3 with Selectivity over JNK1” (J Med Chem, 2023)
The source made the active and inactive calls. No cut-off for these calls is given here.

Tests used:
[1] = target: T1, 1-phosphatidylinositol 3-phosphate 5-kinase (Homo sapiens, UniProt Q9Y2I7); test: Inhibition of wild type partial length human PIKFYVE (F1512 to C2098 residues) expressed in mammalian expression system at 1 uM by KinomeScan analysis
Summary of the method: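 KINOMEscan (ScanMAX) binding panel of >400 kinases, compound tested at 1 μM; reported as percent inhibition/score.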

[2] = target: T1, 1-phosphatidylinositol 3-phosphate 5-kinase; test: Inhibition of PIKFYVE in human SUM159 cells at 1 uM by KiNativ Profiling analysis; type: cell-based; conditions: SUM159PT
Summary of the method: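 SUM159 cells treated with 1 μM compound, collected, PBS-washed and frozen; lysates probed with ATP/ADP-biotin acyl probe labelling catalytic lysine (KiNativ); protection from labelling measured.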

[3] = Half life in human liver microsomes at 1 uM by LC-MS/MS analysis; type: ADME, Microsome
[4] = Half life in mouse liver microsomes at 1 uM by LC-MS/MS analysis; type: ADME, Microsome
[5] = GSH reactivity in potassium phosphate buffer at pH 7.4 assessed as half life at 1 uM by LC-MS/MS analysis; type: ADME; conditions: pH 7.4, 1 µM
[6] = target: T2, Mitogen-activated protein kinase 9 (Homo sapiens, UniProt P45984); test: Inhibition of JNK2 in human MM1.S cells at 1 uM by KiNativ Profiling analysis; type: cell-based
Summary of the method: (§1)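 MM.1S cells treated with 1 μM compound, collected, PBS-washed, frozen; KiNativ lysate profiling with ATP/ADP-biotin probe labelling conserved catalytic lysine.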

[7] = target: T1, 1-phosphatidylinositol 3-phosphate 5-kinase; test: Inhibition of PIKFYVE in human MDA-MB-231 cells assessed as vacuole formation upto 4 uM measured after 3 days by bright field microscopy; type: cell-based; conditions: time 3.0 day
Summary of the method: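 MDA-MB-231 cells (DMEM, 10% FBS) seeded, next day treated with inhibitor or DMSO; after 3 days imaged by bright-field microscopy at 20× for vacuoles.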

[8] = target: T3, Mitogen-activated protein kinase 14 (Homo sapiens, UniProt Q16539); test: Inhibition of Nano-Luc fused p38alpha (unknown origin) expressed in HEK293T cells pretreated for 3 hrs followed by K5-tarcer addition and measured after 1 hr by NanoBRET assay; type: cell-based; conditions: time 4.0 hrs
[9] = target: T2, Mitogen-activated protein kinase 9; test: Covalent binding affinity to JNK2 in human MM1.S cells at 500 nM incubated for 6 hrs by biotin-JNK-IN-7 probe based pull-down competition based analysis; type: cell-based
Summary of the method: (§2)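 MM.1S cells exposed to compound or DMSO 6 h; lysed in HEPES pH 7.4/NP-40 buffer; lysates incubated with 1 μM biotin-JNK-IN-7 overnight at 4 °C then 2 h room temperature; streptavidin pull-down 2–3 h at 4 °C; bound JNK1/JNK2 detected by western blot.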

[10] = target: T4, Mitogen-activated protein kinase 8 (Homo sapiens, UniProt P45983); test: Covalent binding affinity to JNK1 in human MM1.S cells at 2 uM incubated for 6 hrs by biotin-JNK-IN-7 probe based pull-down competition based analysis; type: cell-based; summary of the method: as §2
MM1.S [11] = test: Antiproliferative activity against human MM1.S cells assessed as inhibition of cell growth rate measured after 72 hrs by CellTiter-Glo luminescent assay; type: functional
MM1.S [12] = test: Induction of apoptosis in human MM1.S cells assessed as increase in PARP cleavage at 0.5 to 2.5 uM incubated for 24 hrs by immunoblot analysis; type: functional, cell-based; conditions: dose 0.5-2.5 µM
MM1.S [13] = test: Induction of apoptosis in human MM1.S cells assessed as increase in caspase-3 cleavage at 0.5 to 2.5 uM incubated for 24 hrs by immunoblot analysis; type: functional, cell-based; conditions: dose 0.5-2.5 µM
MM1.S [14] = test: Induction of apoptosis in human MM1.S cells at 250 nM by AnnexinV/PI staining based flow cytometry; type: functional, cell-based
[15] = Antiproliferative activity against wild type human ANBL-6 cells assessed as inhibition of cell growth incubated for 72 hrs by CellTiter-Glo luminescent assay; type: functional, cell-based; conditions: ANBL-6, 72 h
[16] = Antiproliferative activity against Bortezomib-resistant human ANBL-6 cells assessed as inhibition of cell growth incubated for 72 hrs by CellTiter-Glo luminescent assay; type: functional, cell-based; conditions: ANBL-6, 72 h
MM1.S [17] = test: Antiproliferative activity against human MM1.S cells overexpressing wild type JNK2 assessed as inhibition of cell growth rate measured after 72 hrs by CellTiter-Glo luminescent assay; type: functional, cell-based
MM1.S [18] = type: functional, cell-based; conditions: Homo sapiens, time 72.0 hrs
MM1.S [19] = test: Antiproliferative activity against human MM1.S cells assessed as inhibition of cell growth rate pretreated for 1 hr with JNK2 inhibitor, CC930 followed by incubation with drug and measured after 72 hrs by CellTiter-Glo luminescent assay; type: functional, cell-based
Summary of the method: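 MM.1S cells seeded 4000 cells/well, pretreated with 10 μM CC930, then exposed to inhibitor for 72 h; CellTiter-Glo luminescence, GR values from GR calculator; three biological replicates.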

[20] = Antiproliferative activity against human HAP1 cells assessed as inhibition of cell growth incubated for 3 days by CellTiter-Glo luminescent assay; type: functional, cell-based; conditions: HAP1, 72 h
[21] = Antiproliferative activity against human HAP1 cells transfected with sgGFP assessed as inhibition of cell growth incubated for 3 days by CellTiter-Glo luminescent assay; type: functional, cell-based; conditions: HAP1, 72 h
[22] = Antiproliferative activity against JNK knock-out human HAP1 cells transfected with sgJNK#1 assessed as inhibition of cell growth incubated for 3 days by CellTiter-Glo luminescent assay; type: functional, cell-based; conditions: HAP1, 72 h
[23] = Antiproliferative activity against JNK knock-out human HAP1 cells transfected with sgJNK#2 assessed as inhibition of cell growth incubated for 3 days by CellTiter-Glo luminescent assay; type: functional, cell-based; conditions: HAP1, 72 h
[24] = target: T4, Mitogen-activated protein kinase 8; test: Inhibition of His-tagged human recombinant JNK1 expressed in insect cells incubated for 1 hr in presence of ATP by Z'-Lyte assay relative to control; conditions: Insect cell
[25] = target: T2, Mitogen-activated protein kinase 9; test: Inhibition of His-tagged human recombinant JNK2 expressed in baculovirus expression system incubated for 1 hr in presence of ATP by Z'-Lyte assay relative to control
[26] = target: Mitogen-activated protein kinase 10 (Homo sapiens) (UniProt P53779); test: Inhibition of GST-tagged human recombinant JNK3 expressed in insect cells incubated for 1 hr in presence of ATP by Z'-lyte assay relative to control; conditions: Insect cell
[27] = target: T4, Mitogen-activated protein kinase 8; test: Inhibition of JNK1 in human MM1.S cells at 1 uM by KiNativ Profiling analysis; type: cell-based; summary of the method: as §1
[28] = target: Mitogen-activated protein kinase 10 (Homo sapiens) (UniProt P53779); test: Inhibition of JNK3 in human MM1.S cells at 1 uM by KiNativ Profiling analysis; type: cell-based; summary of the method: as §1
[29] = target: T3, Mitogen-activated protein kinase 14; test: Inhibition of GST-tagged human recombinant p38alpha expressed in Escherichia coli by Z'-LYTE assay

T2 sequence (P45984 whole entry, looked up): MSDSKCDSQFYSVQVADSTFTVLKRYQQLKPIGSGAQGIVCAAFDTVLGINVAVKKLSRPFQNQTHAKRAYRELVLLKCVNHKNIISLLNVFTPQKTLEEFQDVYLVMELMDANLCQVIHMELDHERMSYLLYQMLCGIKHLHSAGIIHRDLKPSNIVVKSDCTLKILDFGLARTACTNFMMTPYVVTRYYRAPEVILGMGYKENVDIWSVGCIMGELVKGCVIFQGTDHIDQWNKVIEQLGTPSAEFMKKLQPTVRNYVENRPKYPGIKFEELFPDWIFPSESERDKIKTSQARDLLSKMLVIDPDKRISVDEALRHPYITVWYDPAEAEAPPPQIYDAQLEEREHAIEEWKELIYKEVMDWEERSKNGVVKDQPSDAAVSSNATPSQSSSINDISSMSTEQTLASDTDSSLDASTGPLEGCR
T1 sequence (Q9Y2I7 whole entry, the tested form may be a part): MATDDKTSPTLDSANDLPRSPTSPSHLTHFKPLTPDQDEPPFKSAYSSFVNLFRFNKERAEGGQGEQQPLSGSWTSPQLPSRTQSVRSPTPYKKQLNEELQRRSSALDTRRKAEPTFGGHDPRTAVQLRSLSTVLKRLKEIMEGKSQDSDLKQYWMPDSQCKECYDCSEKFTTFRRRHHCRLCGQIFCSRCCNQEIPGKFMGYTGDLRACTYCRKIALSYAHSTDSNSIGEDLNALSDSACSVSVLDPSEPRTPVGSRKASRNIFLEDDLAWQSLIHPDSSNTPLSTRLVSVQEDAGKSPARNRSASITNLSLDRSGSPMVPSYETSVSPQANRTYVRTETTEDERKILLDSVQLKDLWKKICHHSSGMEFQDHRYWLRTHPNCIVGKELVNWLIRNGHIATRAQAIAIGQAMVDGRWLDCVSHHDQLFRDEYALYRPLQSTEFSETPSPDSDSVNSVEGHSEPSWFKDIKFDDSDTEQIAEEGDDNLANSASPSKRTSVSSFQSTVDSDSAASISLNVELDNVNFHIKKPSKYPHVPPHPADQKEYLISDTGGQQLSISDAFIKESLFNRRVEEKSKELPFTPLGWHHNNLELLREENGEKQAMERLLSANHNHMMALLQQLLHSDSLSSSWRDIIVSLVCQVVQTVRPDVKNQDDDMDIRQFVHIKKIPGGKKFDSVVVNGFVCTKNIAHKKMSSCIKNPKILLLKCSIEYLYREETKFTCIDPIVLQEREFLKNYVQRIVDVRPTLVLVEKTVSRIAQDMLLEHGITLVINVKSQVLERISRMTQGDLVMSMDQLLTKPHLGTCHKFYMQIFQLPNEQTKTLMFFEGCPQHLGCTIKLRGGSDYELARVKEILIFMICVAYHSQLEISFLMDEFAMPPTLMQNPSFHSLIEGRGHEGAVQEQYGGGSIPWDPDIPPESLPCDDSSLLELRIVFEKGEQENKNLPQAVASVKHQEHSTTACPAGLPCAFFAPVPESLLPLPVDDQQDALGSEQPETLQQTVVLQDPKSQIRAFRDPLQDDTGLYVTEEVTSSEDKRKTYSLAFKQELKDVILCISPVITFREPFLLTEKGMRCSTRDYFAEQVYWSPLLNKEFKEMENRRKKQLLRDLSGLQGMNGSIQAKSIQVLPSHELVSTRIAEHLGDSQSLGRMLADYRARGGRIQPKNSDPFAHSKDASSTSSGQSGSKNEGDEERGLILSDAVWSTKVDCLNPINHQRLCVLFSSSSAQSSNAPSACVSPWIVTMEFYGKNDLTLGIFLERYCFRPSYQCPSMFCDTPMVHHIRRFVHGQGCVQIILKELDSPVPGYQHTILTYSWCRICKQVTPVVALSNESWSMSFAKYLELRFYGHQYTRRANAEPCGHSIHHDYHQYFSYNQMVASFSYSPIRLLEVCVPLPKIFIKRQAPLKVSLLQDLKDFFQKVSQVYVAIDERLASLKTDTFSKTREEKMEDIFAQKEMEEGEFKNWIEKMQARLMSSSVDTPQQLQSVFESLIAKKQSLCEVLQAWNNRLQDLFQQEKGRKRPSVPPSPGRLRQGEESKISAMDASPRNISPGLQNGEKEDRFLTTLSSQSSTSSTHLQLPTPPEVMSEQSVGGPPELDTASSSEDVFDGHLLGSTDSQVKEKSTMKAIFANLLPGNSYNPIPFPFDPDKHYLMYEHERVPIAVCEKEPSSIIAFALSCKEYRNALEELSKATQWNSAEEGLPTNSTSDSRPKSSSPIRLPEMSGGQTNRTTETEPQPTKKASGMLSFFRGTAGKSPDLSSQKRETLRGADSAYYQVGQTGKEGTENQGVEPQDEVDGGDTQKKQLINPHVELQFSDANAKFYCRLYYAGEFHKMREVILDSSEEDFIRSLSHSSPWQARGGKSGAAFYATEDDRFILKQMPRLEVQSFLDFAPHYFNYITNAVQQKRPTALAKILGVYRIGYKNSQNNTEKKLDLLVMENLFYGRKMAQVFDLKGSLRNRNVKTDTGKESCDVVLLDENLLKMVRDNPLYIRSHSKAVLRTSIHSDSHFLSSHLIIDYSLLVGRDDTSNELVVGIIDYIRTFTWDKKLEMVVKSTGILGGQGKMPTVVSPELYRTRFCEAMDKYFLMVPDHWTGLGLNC
T4 sequence (P45983 whole entry): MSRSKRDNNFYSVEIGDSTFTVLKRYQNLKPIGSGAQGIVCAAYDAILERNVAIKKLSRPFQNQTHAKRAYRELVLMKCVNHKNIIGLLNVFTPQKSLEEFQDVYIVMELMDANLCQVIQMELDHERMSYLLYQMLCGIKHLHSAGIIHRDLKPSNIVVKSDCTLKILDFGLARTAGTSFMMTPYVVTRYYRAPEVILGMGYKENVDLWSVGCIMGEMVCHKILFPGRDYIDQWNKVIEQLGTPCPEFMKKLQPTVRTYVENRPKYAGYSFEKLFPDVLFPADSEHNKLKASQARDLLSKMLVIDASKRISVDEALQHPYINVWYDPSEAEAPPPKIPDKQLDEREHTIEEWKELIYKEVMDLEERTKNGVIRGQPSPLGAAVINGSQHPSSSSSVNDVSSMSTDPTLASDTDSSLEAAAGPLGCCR
T3 sequence (Q16539 whole entry, the tested form may be a part): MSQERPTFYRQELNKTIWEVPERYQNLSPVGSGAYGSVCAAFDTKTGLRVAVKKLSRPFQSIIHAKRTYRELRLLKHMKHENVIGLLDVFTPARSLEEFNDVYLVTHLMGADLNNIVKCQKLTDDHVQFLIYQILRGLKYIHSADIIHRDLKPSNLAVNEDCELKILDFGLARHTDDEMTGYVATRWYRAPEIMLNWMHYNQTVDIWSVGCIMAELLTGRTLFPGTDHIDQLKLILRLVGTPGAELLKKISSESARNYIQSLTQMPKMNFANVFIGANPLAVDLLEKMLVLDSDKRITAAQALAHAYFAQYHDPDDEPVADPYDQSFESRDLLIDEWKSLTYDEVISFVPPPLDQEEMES
Chain of Mitogen-activated protein kinase 10 (Homo sapiens) (P53779 whole entry): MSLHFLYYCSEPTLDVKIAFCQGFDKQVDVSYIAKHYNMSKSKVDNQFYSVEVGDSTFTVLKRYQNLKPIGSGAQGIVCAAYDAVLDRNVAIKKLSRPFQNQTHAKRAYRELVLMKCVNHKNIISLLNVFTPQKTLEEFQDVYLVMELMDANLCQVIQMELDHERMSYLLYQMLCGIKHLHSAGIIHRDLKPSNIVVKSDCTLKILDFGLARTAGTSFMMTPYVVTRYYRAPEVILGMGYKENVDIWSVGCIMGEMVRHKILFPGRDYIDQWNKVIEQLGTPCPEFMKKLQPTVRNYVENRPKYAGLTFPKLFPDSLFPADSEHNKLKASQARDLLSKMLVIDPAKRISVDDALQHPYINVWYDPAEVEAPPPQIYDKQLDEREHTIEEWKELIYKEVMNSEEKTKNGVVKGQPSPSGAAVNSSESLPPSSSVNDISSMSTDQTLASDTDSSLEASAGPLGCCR

inhibition [1]: 44%
inhibition [2]: inactive
t1/2 [3]: 16 min
t1/2 [4]: 11 min
t1/2 [5]: 46 min
inhibition [6]: Active
inhibition [7]: inactive
inhibition [8]: Active
Activity [9]: Active
Activity [10]: Active
Imax [24]: 85%
Imax [25]: 98%
Imax [26]: 68%
inhibition [27]: Active
inhibition [28]: Active
IC50 [29]: 15 nM
SMILES: C[C@H]1CN(C(=O)c2ccc(NC(=O)/C=C/CN(C)C)cc2)C[C@H]1Nc1nccc(-c2c(-c3ccccc3)nn3ccccc23)n1
GR50 (MM1.S [11]): 200 nM
Activity (MM1.S [12]): Active
Activity (MM1.S [13]): Active
Activity (MM1.S [14]): Active
IC50 [15]: 120 nM
IC50 [16]: 96 nM
Activity (MM1.S [17]): Active
Activity (MM1.S [18]): Active
Activity (MM1.S [19]): Active
IC50 [20]: 529 nM
IC50 [21]: 976 nM
IC50 [22]: 1110 nM
IC50 [23]: 846 nM
